Source: PubChem (several laboratories)
Shown are actives, neighbours in structure and some others; about 9.6% of the full set was active somewhere.
PMI act hi M6P = PMI (human) activation, high substrate; P34949; coupled PMI enzyme assay, resazurin fluorescence, 20 min; hits give high values; 1 = untreated enzyme, 0 = substrate-free blank; activation factor at 20 µM; actives 0.34% (n = 190,000); AID 1216;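 active = activation factor of 2 or more at 20 µM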
Target sequence (P34949 whole entry, looked up): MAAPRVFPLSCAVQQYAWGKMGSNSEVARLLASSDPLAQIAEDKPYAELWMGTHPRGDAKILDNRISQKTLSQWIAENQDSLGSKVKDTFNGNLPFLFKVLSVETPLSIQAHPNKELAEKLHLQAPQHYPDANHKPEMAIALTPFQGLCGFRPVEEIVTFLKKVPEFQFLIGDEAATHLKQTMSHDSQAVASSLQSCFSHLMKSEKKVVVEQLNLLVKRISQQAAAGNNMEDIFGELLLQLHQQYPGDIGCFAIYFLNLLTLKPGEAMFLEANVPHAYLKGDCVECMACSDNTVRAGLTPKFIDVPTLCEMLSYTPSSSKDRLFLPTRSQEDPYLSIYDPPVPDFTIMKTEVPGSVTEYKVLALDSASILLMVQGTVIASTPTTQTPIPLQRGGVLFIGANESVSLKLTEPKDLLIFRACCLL
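Test system: human phosphomannose isomerase with PGI, G6PDH, diaphorase coupling enzymes / Doses: 20 µM compound, 1% DMSO / Times: enzyme reaction with compound 20 min at room temperature / Measured by: Diaphorase-driven resazurin-to-resorufin fluorescence, excitation 544, emission 590 nm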
L major viab = Leishmania major promastigote growth inhibition | AID 1063 | inhibition, % at 10 µM | Leishmania major promastigotes, resazurin fluorescence viability | actives 9% (n = 200,000); in the data active = inhibition above about 50%;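 note: promastigotes grown with compound for 44 hours at 28 °C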
PMI activator = phosphomannose isomerase (human) activation. P34949. purified human PMI, coupled resazurin fluorescence, 20 min; hits give high values; 1 = vehicle control, 0 substrate-free wells. activation factor at 20 µM. actives 0.005% (n = 190,000). AID 1214;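 active = activation factor of 2 or more at 20 µM, relative to plate controls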
HCT116 bCat-KO = beta-catenin-lacking colon tumor cell growth suppression | actives 1.5% (n = 140,000) | viability, % at 10 µM | HCT116 beta-catenin knockout viability, CellTiter-Glo, 60 h; hits give low values | AID 818;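 active = viability at or under a set limit, the compound median less 4 SD, cut at about 6% in these data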;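 note: 0% = Hyamine 1622 control at 20 µM and 100% = untreated cell control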
PTEN del growth = suppresses growth of cells with PTEN deletion; actives 1.2% (n = 140,000); viability, % at 10 µM; HCT116 PTEN-null viability, CellTiter-Glo, 60 h; hits give low values;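 active = viability at or below a set limit, 4 SD under the median of all tested compounds, cut at about 3.7% in these data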;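 note: PTEN knockout HCT116 line with beta catenin targeted HCT116 as companion control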
Starred values were filed as active, the others as inactive; nt = no result shown.

SMILES	PMI act hi M6P	L major viab	PMI activator	HCT116 bCat-KO	PTEN del growth
CCOC(=O)C1CCN(Cc2ccc(F)cc2)CC1	1.1	89*	1.1	94	93
C=CCc1ccc(OCCOCCN(C)C)c(OC)c1	1	38	1	92	102
Cc1nnsc1C(=O)N/N=C/c1ccc2ccccc2c1O	1.2	100*	0.8	9	16
CCn1ncc(C2=NOC(C(=O)Nc3cccc(C(C)=O)c3)C2)c1C (configuration not stated)	1	-1	1	72	82
COc1ccc(/C=N/Nc2nnc(Cc3ccc(OC)c(OC)c3)c(=O)[nH]2)cc1	1.1	-5	0.9	64	69
CCN(CCCNC(=O)COc1cc(=O)n(CC)c2ccccc12)Cc1ccccc1	0.9	-3	0.9	55	62
CS(=O)(=O)N(CCc1ccccc1)CC(=O)N1CCN(Cc2ccc3c(c2)OCO3)CC1	1	-3	1	77	79
O=C(Nc1ncccn1)C1c2ccccc2Oc2ccccc21	1.1	55*	1.1	86	93
CCOC(=O)CSC1=C(C#N)C(c2ccc(Cl)cc2)CC(=O)N1 (configuration not stated)	0.8	28	1	97	90
C/C=C/CSc1nc2c(c(=O)[nH]c(=O)n2C)n1Cc1ccc(C)cc1	0.9	-6	0.8	52	64
COc1ccc(CN2CCN(CCCCOc3ccc(Cl)cc3)CC2)c(OC)c1OC	0.9	21	1	nt	nt
CCn1c(SCc2ccccc2)nnc1C1CCN(S(=O)(=O)c2ccc(OC)cc2)CC1	0.9	91*	1	54	63
CCOc1nc(Nc2ccc([N+](=O)[O-])cc2)nc(NC(C)(C)C)n1	0.9	74*	0.8	91	79
CCOc1cc(C2C(C#N)=C(N)SC(N)=C2C#N)ccc1OCCN1CCOCC1	1.1	-2	0.9	96	104
CCN(CC(=O)NC(C)C)C(=O)c1ccc(Cl)cc1	1.1	-6	0.9	92	96
O=C(c1ccc(F)cc1)n1c(NCc2ccccc2)n[nH]c1=S	0.9	-3	0.9	nt	nt
COc1ccc(-c2nnc(SCC(=O)N(Cc3ccccc3)C(C)(C)C)o2)cc1OC	0.8	57*	0.8	37	43
O=C(Nc1nnc(-c2cccs2)o1)c1cccc(F)c1	nt	94*	nt	nt	nt
CCC/C=N/NC(=O)c1ccccc1O	1	2	1	nt	nt
O=C1CCC/C(=N/Nc2ccc(Cl)cc2)C1	1.6	99*	1.3	nt	nt
COc1ccc(C2CC(c3ccccc3Cl)Nc3ncnn32)cc1OC (configuration not stated)	1.1	76*	1	99	88
CCOC(=O)C1=C(N)OC2=C(C(=O)CC(C)C2)C1c1cccnc1 (configuration not stated)	0.9	70*	1	88	91
CC1CN(CCOCCSc2ccccc2)CC(C)O1 (configuration not stated)	1	10	0.9	nt	nt
N=c1c(-c2nc3ccccc3[nH]2)cc(C(=O)c2ccco2)nn1-c1ccccc1	1	100*	1	57	60
c1ccc(COc2cccc(CNCc3cccnc3)c2)cc1	1	98*	1.1	nt	nt
SMILES	PMI act hi M6P	L major viab	PMI activator	HCT116 bCat-KO	PTEN del growth
Cc1nn(-c2ccccc2)c(Cl)c1/C=C1\N=C(c2ccccc2)OC1=O	nt	-7	nt	nt	nt
COc1cc(C(=O)OC2CCN(C)CC2)cc(OC)c1OC	0.9	12	0.9	94	109
COc1ccc(N2CCC(CNC(=S)Nc3cccc(OC)c3)C2)cc1 (configuration not stated)	0.5	60*	0.7	90	97
COc1ccc(N=C2SC(CC(=O)Nc3cccc(Cl)c3)C(=O)N2Cc2ccco2)cc1 (configuration not stated)	0.8	98*	0.8	42	36
COc1ccc(Cn2nc(C)n(N(C)c3ncc(C(F)(F)F)cc3Cl)c2=O)cc1	1.1	99*	1	98	101
CN(/N=C/c1ccc([N+](=O)[O-])o1)c1ccccc1	1	71*	1.1	nt	nt
Fc1ccc(NCc2cccnc2)cc1	1	82*	1	106	97
Cc1nc2cc(-c3ccccc3)nn2c(C)c1CCC(=O)NC(C)c1ccc2c(c1)OCCO2 (configuration not stated)	1.1	95*	1	92	87
C=CCNCCCCOc1ccc(OCC)cc1	1	100*	1	79	82
CCOC(=O)c1c(NC(=O)c2ccccc2Br)sc2c1CCc1ccccc1-2	0.9	32	0.5	82	76
COc1c(C)cc(C(=O)C2CCCN(Cc3c(C)n(C)n(-c4ccccc4)c3=O)C2)cc1C (configuration not stated)	1.1	17	0.9	nt	nt
Cc1cc(C)cc(N(C(=O)c2csnn2)C(C(=O)NC(C)(C)C)c2cccnc2)c1 (configuration not stated)	1	-5	0.9	nt	nt
Cc1ccc(O)c(C(CC(=O)NC2CCCCC2)c2ccccc2)c1 (configuration not stated)	1	33	1	nt	nt
CCOc1ccc(C2c3c(oc4ccccc4c3=O)C(=O)N2c2ccc(C)cn2)cc1OC (configuration not stated)	0.9	80*	0.8	85	73
Cc1ccc(NC(=O)c2sc3nc[nH]c(=O)c3c2C)c(C)c1	1	-3	1	102	97
CC(=O)c1sc2nc(-c3cccs3)cc(C(F)(F)F)c2c1N	1.8	-8	1.3	60	56
O=C(CC(SCCO)c1ccc(F)cc1)c1ccco1 (configuration not stated)	0.9	84*	1	4.0*	2.5*
Cc1ccc(C(=O)C(C)Oc2cccc(NC(=O)c3ccco3)c2)cc1 (configuration not stated)	1	97*	1	85	87
COc1ccc2cc(CN(Cc3ccco3)Cc3nnnn3C3CCCCC3)c(=O)[nH]c2c1	0.9	96*	1	85	78
COc1ccc(Nc2nc(-c3c[nH]c4ccccc34)cs2)cc1	0.8	85*	0.8	98	91
c1ccc(Nc2nc(N3CCCCC3)nc(N3CCNCC3)n2)cc1	0.9	100*	0.9	1.5*	1.4*
Cc1ccc(C(=O)NC2CCS(=O)(=O)C2)cc1S(=O)(=O)N1CCCCCC1 (configuration not stated)	1	-2	0.9	nt	nt
CC(/C=N\NC(=O)c1ccc(C)nc1)=C\c1ccccc1	1.1	0	1.1	96	95
CN1CCN(C(=O)CN(c2cccc(Cl)c2)S(=O)(=O)c2ccccc2)CC1	1	9	1	110	103
COc1ccc(C2CC(c3cccc(C)c3)n3nc(N)nc3N2)cc1 (configuration not stated)	0.9	86*	0.8	98	96
SMILES	PMI act hi M6P	L major viab	PMI activator	HCT116 bCat-KO	PTEN del growth
c1ccc2c(c1)[nH]c1c(N3CCOCC3)ncnc12	0.9	15	0.9	68	80
C=CCN=c1scc(-c2ccc3c(c2)NC(=O)CO3)n1/N=C(\C)c1ccccn1	1	57*	1.2	nt	nt
Cc1ccc(C#N)c(SCC(=O)Nc2nccs2)n1	0.9	3	0.9	nt	nt
COc1cc(C(=O)O)cc(NC(=O)c2cccs2)c1OC	1.3	26	1.3	90	98
CCCNCc1cc(OC)c(OCc2ccccc2)cc1Br	1.1	38	1.1	nt	nt
O=C(c1cnn2c(C(F)(F)F)cc(-c3ccccc3)nc12)N1CCCc2ccccc21	0.9	0	0.9	94	98
CCOc1cccc(CNCCO)c1OCc1ccc(Cl)cc1Cl	1.1	16	1	64	56
